Consider one sequence from ChEMBL document CHEMBL1129059, “Antitumor properties of some 2-[(dimethylamino)methyl]phenylgold(III) complexes” (J Med Chem, 1996).

One may read the IC50 as the point on the concentration scale where inhibition reaches its midpoint.

Assay [1] concerns ZR-75-1. Kind of assay: Compound was tested for in vitro growth inhibition of primary panel tumor cell linZR-75-1. It counts as functional, cell-based, Homo sapiens. The procedure, abridged: (§1)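 Primary-panel lines kept in L15, RPMI 1640 plus pyruvate, or MEM, each with 10% FBS. Cells were seeded at 5×10^4–10^5 cells/mL, preincubated 24 h, then exposed 4 h to 0–200 μg/mL from a 2 mg/mL stock in 10% DMA/PBS. After washout and 72 h further growth, cells were read by SRB. IC50 was the concentration giving 50% survival versus untreated controls.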

The subject of assay [2] is SW-620. As to the kind of experiment: Compound was tested for in vitro growth inhibition of primary panel tumor cell lines SW620. The assay is classed as functional, cell-based, Homo sapiens. The procedure, abridged:
as §1

For assay [3], the system named is HT-29. Kind of assay: Compound was tested for in vitro growth inhibition of primary panel tumor cell line HT-29/219. The assay is classed as functional, cell-based, Homo sapiens. The procedure, abridged: as §1
The test system of assay [4] is CH1. As to the kind of experiment: Compound was tested for in vitro growth inhibition of Ovarian carcinoma cell line panel CH1-R. It counts as functional, cell-based. The procedure, abridged: (§2)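 Ovarian lines grown as monolayers in DMEM with 10% FBS, insulin, hydrocortisone and L-glutamine under 6% CO2. Cells were seeded at 3–5 × 10³/well and left to attach overnight. Compounds were freshly dissolved in DMA or water and applied for 96 h in quadruplicate wells. Growth was measured by SRB and reported as IC50.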

For assay [5], the system named is SK-OV-3. As to the kind of experiment: Compound was tested for in vitro growth inhibition of primary panel tumor cell line SK-OV-3. The assay is classed as functional, cell-based, Homo sapiens. The procedure, abridged: as §1
For assay [6], the system named is SK-OV-3. As to the kind of experiment: Compound was tested for in vitro growth inhibition of Ovarian carcinoma cell line panel SK-OV-3. It counts as functional, cell-based, Homo sapiens. The procedure, abridged: as §2
In assay [7] the test system is HX62 cell line. Kind of assay: Compound was tested for in vitro growth inhibition of Ovarian carcinoma cell line panel HX62. The assay is classed as functional, cell-based, Homo sapiens. The procedure, abridged: as §2
For assay [8], the system named is CH1. Kind of assay: Compound was tested for in vitro growth inhibition of Ovarian carcinoma cell line panel CH1. The assay is classed as functional, cell-based. The procedure, abridged:
as §2

For assay [9], the system named is SW 1116. As to the kind of experiment: Compound was tested for in vitro growth inhibition of primary panel tumor cell line SW1116. It counts as functional, cell-based, Homo sapiens. The procedure, abridged: as §1
Assay [10] concerns A2780. As to the kind of experiment: Compound was tested for in vitro growth inhibition of Ovarian carcinoma cell line panel A2780-R. It counts as functional, cell-based, Homo sapiens. The procedure, abridged: as §2
In assay [11] the test system is HT-1376. As to the kind of experiment: Compound was tested for in vitro growth inhibition of primary panel tumor cell line HT1376. It counts as functional, cell-based, Homo sapiens. The procedure, abridged: as §1
Assay [12] has as its system A2780. Kind of assay: Compound was tested for in vitro growth inhibition of Ovarian carcinoma cell line panel A2780. It counts as functional, cell-based, Homo sapiens. The procedure, abridged:
as §2

With CISPLATIN, the 50% inhibitory concentration (IC50) in [1] was determined as 27 µM; in assay [2], 167 µM; in assay [3], 17 µM; in assay [4], 0.56 µM; in assay [5] it was 23 µM; in assay [6], 5.2 µM. For the same sequence, the IC50 in [7] stood at 18 µM; in [8], 0.12 µM; in [9], 163 µM; in [10], 10 µM; in [11], 23 µM; in [12] it was 1.2 µM.
